Experimental data from ChEMBL document CHEMBL1130202, “Biologically active heteroarotinoids exhibiting anticancer activity and decreased toxicity” (J Med Chem, 1997).
The source made the active and inactive calls. The rule behind the calls is not given here.

Assays:
Mus musculus [1] = organism: Mus musculus; experiment: Fracture incidence in mouse at mid dose 2; 4/8
Mus musculus [2] = organism: Mus musculus; experiment: Enlarged spleen in Gross pathological observations in mice with hypervitaminosis A at mid dose 1 with gross observations/total number of mice in group; 1/16; type: functional, organism-based
Mus musculus [3] = organism: Mus musculus; experiment: Mortality rate in mice in low dose; type: functional
How it was run: (§1)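 Male B6D2F1 mice given compound daily by gavage in corn oil at the stated dose levels, with corn oil vehicle controls. Deaths counted as animals found dead or sacrificed moribund, with day(s) of death recorded. Heteroarotinoid groups ran to day 65 and low-dose reference groups to day 25.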

Mus musculus [4] = organism: Mus musculus; experiment: Avoiding pressure on limbs in mice at high dose with Hypervitaminosis; 4/16; type: functional, organism-based; conditions: Limb
Mus musculus [5] = organism: Mus musculus; experiment: Effect of compound on serum triglycerides levels in mice at mid dose 2 on day 36; type: functional
How it was run: (§2)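 Male B6D2F1 mice were gavaged daily with compound in corn oil at low, mid 1, mid 2 or high dose. Serum triglycerides and circulating white blood cells were measured on the stated day (8, 29, 36, 65). Values are group mean ± SD expressed as % relative to corn-oil vehicle, with significance at p ≤ 0.05.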

Mus musculus [6] = organism: Mus musculus; experiment: Enlarged lymph in gross pathological observations in mice with hypervitaminosis A at mid dose 1 with gross observations/total number of mice in group; 0/16; type: functional, organism-based
Mus musculus [7] = organism: Mus musculus; experiment: Fracture incidence in mouse at mid dose 2; 0/8
Mus musculus [8] = organism: Mus musculus; experiment: Alopecia in mice observed at mid dose 1 with Hypervitaminosis; 1/16; type: functional, organism-based
Mus musculus [9] = organism: Mus musculus; experiment: Alopecia in mice observed at low dose with Hypervitaminosis; 1/16; type: functional, organism-based
Mus musculus [10] = organism: Mus musculus; experiment: Alopecia in mice observed at high dose with Hypervitaminosis; 1/16; type: functional, organism-based
Mus musculus [11] = experiment: Effect of compound on right testicle to body weight ratios in mice at 0.05 mg/kg/day dose; all the animals died by day 65; type: functional, organism-based
Mus musculus [12] = experiment: Enlarged lymph in gross pathological observations with hypervitaminosis A in mice at 0.2 mg/kg/day dose with gross observations/total number of animals in group; 16/16; type: functional, organism-based
Mus musculus [13] = experiment: Average number of fractures per mouse at 0.01 mg/kg/day
Mus musculus [14] = experiment: Enlarged lymph in gross pathological observations with hypervitaminosis A at 0.1 mg/kg/day dose with gross observations/total number of animals in group'' 16/16; type: functional, organism-based
Mus musculus [15] = experiment: Total dose of 10% weight loss in mice at 0.05 mg/kg/day; type: functional
Mus musculus [16] = experiment: Calculated 30-day maximally tolerated dose based on 10% weight loss in mice at 0.05 mg/kg/day; type: functional
Mus musculus [17] = experiment: Effect of compound on Spleen to body weight ratios in mice at 0.1 mg/kg/day dose on day 65; dead by day 65; type: functional, organism-based
How it was run: (§3)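 Male B6D2F1 mice dosed daily by gavage with compound in corn oil; vehicle 1 (corn oil) controls run to termination on day 65. Low, mid 1, mid 2 and high dose groups, with dosage increases partway through the study. Organ-to-body weight ratios (×1000) taken at necropsy on day 65, reported as mean ± SD for 4 to 8 animals and as % difference from vehicle.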

[18] = Mortality rate in mice at 0.2 mg/kg/day; range (8-19); type: ADME, organism-based; conditions: mouse, in vivo
How it was run: as §1

Mus musculus [19] = experiment: Effect of compound on thymus to body weight ratios in mice at 0.1 mg/kg/day dose; all the animals died by day 65; type: functional, organism-based
How it was run: (§4)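 Male B6D2F1 mice were dosed daily by gavage in corn oil, with TTNPB given at 0.1–0.8 or 0.01/0.05 mg/kg/day. Thymus-to-body weight ratio (×1000) was taken at necropsy on day 65 against vehicle 1, or on day 25 for the 0.01/0.05 groups against vehicle 2. Mean ± SD of 4–8 animals, reported as % difference from vehicle.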

Mus musculus [20] = experiment: Enlarged lymph in gross pathological observations with hypervitaminosis A in mice at 0.01 mg/kg/day dose with gross observations/total number of animals in group; 6/8; type: functional, organism-based
Mus musculus [21] = experiment: Skin scaling at 0.8 mg/kg/day in mice with hypervitaminosis; 12/16; type: functional, organism-based
Mus musculus [22] = experiment: Effect of compound on right testicle to body weight ratios in mice at 0.05 mg/kg/day dose on day 25; dead on day 65; type: functional, organism-based
Mus musculus [23] = experiment: Avoiding pressure on limbs at 0.4 mg/kg/day dose in mice with hypervitaminosis; 0/16; type: functional, organism-based; conditions: Limb
Mus musculus [24] = experiment: Effect of compound on Spleen to body weight ratios in mice at 0.8 mg/kg/day dose on day 65; dead by day 65; type: functional, organism-based
How it was run: as §3

Mus musculus [25] = experiment: Enlarged spleen in Enlarged spleen in Gross pathological observations with hypervitaminosis A in mice at 0.2 mg/kg/day dose with gross observations/total number of animals in group; 0/16; type: functional, organism-based
Mus musculus [26] = experiment: Enlarged lymph in gross pathological observations with hypervitaminosis A in mice at 0.8 mg/kg/day dose with gross observations/total number of animals in group; 8/16; type: functional, organism-based
Mus musculus [27] = experiment: Effect of compound on right testicle to body weight ratios in mice at 0.4 mg/kg/day dose on day 65; type: functional, organism-based
Mus musculus [28] = experiment: Avoiding pressure on limbs at 0.01 mg/kg/day dose in mice hypervitaminosis; 0/16; type: functional, organism-based; conditions: Limb
Mus musculus [29] = experiment: Effect of compound on adrenal to body weight ratios in mice at 0.4 mg/kg/day dose; all the animals died by day 65; type: functional, organism-based
Mus musculus [30] = experiment: Effect of compound on right testicle to body weight ratios in mice at 0.1 mg/kg/day dose; all the animals died by day 65; type: functional, organism-based
Mus musculus [31] = experiment: Effect of compound on thymus to body weight ratios in mice at 0.4 mg/kg/day dose; all the animals died by day 65; type: functional, organism-based
How it was run: as §4

[32] = Mortality rate in mice at 0.4 mg/kg/day; range (8-19); type: ADME, organism-based; conditions: mouse, in vivo
How it was run: as §1

Mus musculus [33] = organism: Mus musculus; experiment: Compound toxicity determined by total dose to termination (day 25/65) in low dose; type: functional
How it was run: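 Male B6D2F1 mice given daily oral gavage in corn oil; dosages increased during the study (day 30 or day 51 depending on compound). Cumulative dose in mg/kg administered up to termination (day 65, or day 25 for TTNPB 0.01/0.05 mg/kg/day groups).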

Mus musculus [34] = organism: Mus musculus; experiment: Enlarged spleen in Gross pathological observations in mice with hypervitaminosis A at mid dose 2 with gross observations/total number of mice in group; 6/16
Mus musculus [35] = organism: Mus musculus; experiment: Effect of compound on white blood cells levels in mice at mid dose 1 on day 65; type: functional
How it was run: as §2

Mus musculus [36] = organism: Mus musculus; experiment: Enlarged spleen in Gross pathological observations in mice with hypervitaminosis A at high dose with gross observations/total number of mice in group; 4/16; type: functional, organism-based
Mus musculus [37] = organism: Mus musculus; experiment: Enlarged spleen in Gross pathological observations in mice with hypervitaminosis A at low dose with gross observations/total number of mice in group; 3/16; type: functional, organism-based
Mus musculus [38] = organism: Mus musculus; experiment: Fracture incidence in mouse at low dose; 2/8
Mus musculus [39] = organism: Mus musculus; experiment: Effect of compound on serum Alkaline phosphatase levels in mice at mid dose 2 on day 29; type: functional
How it was run: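 Male B6D2F1 mice dosed daily by oral gavage in corn oil at low, mid 1, mid 2 or high dose. Blood sampled on set days (8, 29, 36, 65) for clinical chemistry, serum alkaline phosphatase and triglycerides. Group mean ± SD reported as % relative to vehicle 1; significance p < 0.05 versus corn oil vehicle.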

CC(/C=C/C=C(\C)c1ccc2c(c1)C(C)(C)CCO2)=C\C(=O)O
Activity (Mus musculus [1]): Weak activity | Activity (Mus musculus [2]): inactive | Mortality (Mus musculus [3]): 0 day of death | Activity (Mus musculus [4]): Weak activity | Activity (Mus musculus [5]): 195.9

CC(/C=C/C=C(\C)c1ccc2c(c1)C(C)(C)CCS2)=C\C(=O)O
Activity (Mus musculus [6]): inactive | Activity (Mus musculus [7]): inactive | Activity (Mus musculus [8]): inactive | Activity (Mus musculus [9]): inactive | Activity (Mus musculus [10]): inactive

C/C(=C\c1ccc(C(=O)O)cc1)c1ccc2c(c1)C(C)(C)CCC2(C)C
Activity (Mus musculus [11]): Toxic | Activity (Mus musculus [12]): Active | Activity (Mus musculus [13]): 0.1 | Activity (Mus musculus [14]): Active | Dose (Mus musculus [15]): 0.4 mg/kg | Max tolerated dose (Mus musculus [16]): 0.001 mg/kg | Activity (Mus musculus [17]): Toxic | Mortality [18]: 6 day of death | Activity (Mus musculus [19]): Toxic | Activity (Mus musculus [20]): Active | Activity (Mus musculus [21]): Active | Activity (Mus musculus [22]): Toxic | Activity (Mus musculus [23]): inactive | Activity (Mus musculus [24]): Toxic | Activity (Mus musculus [25]): inactive | Activity (Mus musculus [26]): Weak activity | Activity (Mus musculus [27]): Toxic | Activity (Mus musculus [28]): inactive | Activity (Mus musculus [29]): Toxic | Activity (Mus musculus [30]): Toxic | Activity (Mus musculus [31]): Toxic | Mortality [32]: 14 day of death

C/C(=C\c1ccc(C(=O)O)cc1)c1ccc2c(c1)C(C)(C)CCO2
Total dose (Mus musculus [33]): 147.1 mg/kg | Activity (Mus musculus [34]): Weak activity | Activity (Mus musculus [35]): 5.46 | Activity (Mus musculus [36]): Weak activity | Activity (Mus musculus [37]): inactive | Activity (Mus musculus [38]): Weak activity | Activity (Mus musculus [39]): 106.3
